# In the library only some 1.7% were active in any assay of this set; here they are far more common.
# CHO-K1 Ca antag – counter-screen for M1 antagonists: effect in parental CHO-K1 cells. ATP-induced calcium, Fluo-8 fluorescence. inhibition, % at 3 µM. 0.6% of 360,000 active. AID 602250;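 active = inhibition above a per-plate cutoff, the plate's mean sample inhibition plus 3 SD, cut at about 24% in these data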;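 note: 0% = DMSO plus EC80 ATP and 100% = DMSO alone without ATP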
# CHRM5 PAM – potentiates acetylcholine response at human M5 receptor. CHO-K1 hM5, Fluo-8 calcium, ACh EC20 PAM; 0% = ACh EC20, 100% = ACh EC100. P08912. 0.3% of 360,000 active. activation, % at 3 µM;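 active = activation above the run cutoff, the mean activation of all test compounds plus 3 SD, cut at about 18% in these data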
# Target sequence (P08912 whole entry, looked up): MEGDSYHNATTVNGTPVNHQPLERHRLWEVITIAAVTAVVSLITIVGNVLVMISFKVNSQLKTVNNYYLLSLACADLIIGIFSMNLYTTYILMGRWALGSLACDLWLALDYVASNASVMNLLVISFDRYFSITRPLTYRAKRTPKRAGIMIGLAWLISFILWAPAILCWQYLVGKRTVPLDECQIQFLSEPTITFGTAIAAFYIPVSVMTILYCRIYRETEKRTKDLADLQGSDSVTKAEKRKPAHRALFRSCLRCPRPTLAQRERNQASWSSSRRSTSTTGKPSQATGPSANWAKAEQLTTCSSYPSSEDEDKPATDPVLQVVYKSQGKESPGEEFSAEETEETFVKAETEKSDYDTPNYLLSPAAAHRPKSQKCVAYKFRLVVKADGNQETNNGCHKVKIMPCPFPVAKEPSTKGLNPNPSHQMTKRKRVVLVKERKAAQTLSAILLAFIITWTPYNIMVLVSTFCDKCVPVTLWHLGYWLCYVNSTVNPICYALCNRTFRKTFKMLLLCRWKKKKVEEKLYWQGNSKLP
#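 Replicates: One well per compound, no replicates | System: Human M5 receptor in CHO-K1 cells | Benchmarks: Low control EC20 acetylcholine (0%), high control EC100 acetylcholine (100%) | Probe or stimulus: Acetylcholine, EC20 level | Times: Fluo-8 loading 80 min at 37 °C plus 30 min room temperature | Signal: Intracellular calcium via Fluo-8 fluorescence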
# CHRM5 agonist – CHRM5 agonism in calcium assay; P08912; CHO-K1 hM5 cells, Fluo-8 calcium fluorescence; 0% DMSO wells, 100% maximal acetylcholine response; activation, % at 3 µM; 0.19% of 360,000 active; AID 624037;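 active = activation above the run's mean over test compounds plus 3 SD, cut at about 23% in these data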;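 note: signal is peak over basal fluorescence ratio across the kinetic read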
# M5 antag – blocks acetylcholine activation of human M5 receptor | P08912 | CHO-hM5 cells, Fluo-8 calcium fluorescence, ACh EC80 | inhibition, % at 3 µM | 0.59% of 360,000 active;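 active = inhibition above a per-plate cutoff, the mean of that plate's test compounds plus 3 SD, cut at about 27% in these data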;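 note: 0% = acetylcholine EC80 with DMSO and 100% = DMSO without agonist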
# M1 PAM parental – M1 PAM counterscreen hit in parental CHO-K1 cells; ATP EC20, Fluo-8 calcium fluorescence; 0% at ATP EC20, 100% at ATP max; activation, % at 3 µM; 0.02% of 360,000 active; AID 602247;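 active = activation above the run cutoff, the mean activation of all test compounds plus 3 SD, cut at about 40% in these data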;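 note: peak over basal fluorescence ratio in a 140 s read after ATP addition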
# M1 ag parental – nonselective activator or artifact in parental CHO-K1 cells; Fluo-8 calcium fluorescence; scaled to maximal ATP response, vehicle zero; activation, % at 3 µM; 0.48% of 360,000 active; AID 602248; in the data active = activation above about 15%;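 note: untransfected CHO-K1 host cells lacking M1 receptor as counterscreen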
# Numbers without * were called inactive.
SMILES,CHO-K1 Ca antag,CHRM5 PAM,CHRM5 agonist,M5 antag,M1 PAM parental,M1 ag parental
CC1=C(C(=O)Nc2ccccn2)C(c2ccc(F)cc2)n2ncnc2N1 (stereo unspecified),-1,1,2,6,-7,0
CCOC(=O)c1ccc(N2CCN(c3ccc(F)cc3)CC2)c(NC(=O)Nc2cccc(OC)c2)c1,-12,-3,-1,-2,26,1
COc1cc(CN2CCC(C(=O)N3CCN(c4ccccc4F)CC3)CC2)cc(OC)c1O,33*,-6,1,10,-5,0
O=C(/C=C/c1ccccc1)N1CCC(Cc2ccccc2)CC1,-10,-3,-3,2,20,2
S=c1nc2c(n[nH]1)c1ccccc1n2CCc1ccccc1,-1,-4,0,-2,18,0
COc1ccc(NC(=O)Nc2ccc([N+](=O)[O-])cc2)cn1,18,-13,8,34*,-15,16*
O=C(CSc1nnc(SCc2ccccc2)s1)NNC(=S)Nc1ccccc1,29*,-6,0,7,-16,0
CCOC(=O)c1c(OCCO)nn(-c2ccc(Cl)cc2)c1N,33*,-16,1,16,-18,3
CCCN(CCC)c1ncnc2nc[nH]c12,29*,-3,-2,3,-4,0
Cc1ccc(NC(=O)CN2C(=O)NC3(CCCCCC3)C2=O)cc1Cl,-13,-1,-2,4,-3,0
CCOc1ccc(/C=N/Nc2ccc(C(F)(F)F)cc2[N+](=O)[O-])cc1O,10,-5,-1,5,-11,18*
Cc1ccc(CNC(=O)c2ccc(Cl)cc2[N+](=O)[O-])cc1,26*,-4,-2,5,-8,0
CCOC(=O)C1(CCc2ccccc2)CCN(C2Cc3ccccc3C2)CC1,-4,-20,-10,41*,21,14
CCOC(=O)C1(Cc2ccc(OC)cc2)CCN(C(=O)CCc2cccnc2)CC1,17,-3,3,-4,-2,1
CCOC(=O)C1(CC/C(C)=N\NC(N)=O)CC(C)(C)OC1=O (stereo unspecified),-9,-2,0,0,22,0
CC(C)OC(=O)C1C2C=CC3(CN(Cc4cccs4)C(=O)C13)O2 (stereo unspecified),-4,0,-3,0,-7,0
CC(C)N(C)Cc1nnnn1CC(=O)NCCc1cccc(C(F)(F)F)c1,23,22*,3,1,-15,1
O=C(C[n+]1cc(-c2ccccc2)n2c1CCC2)Nc1nc(-c2ccc(F)cc2)cs1,-9,1,-8,7,19,1
CCOC(=O)C1=C(N)Oc2c(oc(CO)cc2=O)C1c1ccc(Cl)cc1 (stereo unspecified),-12,18*,3,-2,21,2
COC(=O)c1cccc(NC(=S)Nc2cc(Cl)ccc2OC)c1,1,-7,-1,-8,12,1
N#Cc1cccc(NC(=O)CSc2ccc3c4c(cccc24)C(=O)c2ccccc2-3)c1,17,-15,6,33*,4,13
CN(C)c1cc(Nc2ccc(O)cc2)c([N+](=O)[O-])c2nonc12,-14,-2,-1,0,12,0
FC(F)(F)c1cccc(NC(=S)NC(c2ccccc2)c2ccccc2)c1,16,-19,2,27*,-1,4
O=c1c2ccccc2nc2n1CCC2,-7,6,1,1,6,0
C=CC[C@@H](CC(=O)N[C@@H](CO)Cc1ccccc1)C(=O)NCCOC(=O)[C@@H](CC=C)Cc1ccc(F)cc1,24*,-3,1,-1,-14,0
COc1ccc(S(N)(=O)=O)cc1C(=O)OCCCOc1ccc(F)cc1,11,-6,-2,3,2,18*
O=C(COc1ccc(S(=O)(=O)N2CCOCC2)cc1Cl)NC1CC1,-8,-4,-3,13,3,0
CCN(CC)CCNC(=O)c1cc2c(=O)n(CC)c3ccccc3c2s1,5,-3,-5,1,-20,0
O=C(CN1CCCC1=O)NC1CCCc2c1cnn2-c1cc(F)cc(F)c1 (stereo unspecified),-2,19*,4,-7,-3,0
